Screens: PubChem BioAssay, Johns Hopkins Ion Channel Center
hERG rescue: compounds protecting human hERG from proarrhythmic drug block | CHO-hERG, FluxOR thallium flux, dofetilide IC70 present | 310,000 compounds, 0.51% hits | activation (rescue from dofetilide block), less the hit threshold, % at 10 µM | AID 1511 | Q12809;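 active = activation above the mean of controls blocked by dofetilide plus 5 SD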;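 note: thallium influx through hERG after potassium depolarization seen as dye fluorescence rise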
KCNQ1 pot: potentiates or activates the human KCNQ1 potassium channel. B-score at 10 µM. CHO-K1 KCNQ1, thallium flux FluxOR fluorescence; active compounds read high. 310,000 compounds, 0.35% hits. P51787. AID 2648;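 active = fluorescence ratio B-score, a plate-corrected score, at least three library SD, with initial intensity B-score within 5 SD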
Target sequence (P51787 whole entry, looked up): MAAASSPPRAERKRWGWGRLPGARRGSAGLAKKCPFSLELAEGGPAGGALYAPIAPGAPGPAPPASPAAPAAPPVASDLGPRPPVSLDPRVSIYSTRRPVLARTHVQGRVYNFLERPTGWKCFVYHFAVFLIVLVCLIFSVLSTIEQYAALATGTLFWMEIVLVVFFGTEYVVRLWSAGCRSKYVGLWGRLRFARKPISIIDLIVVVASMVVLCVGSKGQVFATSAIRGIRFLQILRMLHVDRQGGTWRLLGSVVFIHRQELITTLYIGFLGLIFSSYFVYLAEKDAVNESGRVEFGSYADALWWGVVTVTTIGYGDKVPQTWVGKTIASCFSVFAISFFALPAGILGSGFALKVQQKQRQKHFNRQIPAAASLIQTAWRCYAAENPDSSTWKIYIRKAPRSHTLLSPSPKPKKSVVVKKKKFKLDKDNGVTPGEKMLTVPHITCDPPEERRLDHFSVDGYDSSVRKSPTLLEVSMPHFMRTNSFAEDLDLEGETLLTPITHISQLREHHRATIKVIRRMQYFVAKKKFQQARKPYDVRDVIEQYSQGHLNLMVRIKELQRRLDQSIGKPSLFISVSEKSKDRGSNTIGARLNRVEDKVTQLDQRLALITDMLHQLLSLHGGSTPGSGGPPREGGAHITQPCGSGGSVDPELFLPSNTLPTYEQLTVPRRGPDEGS
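Medium – assay buffer, equal DMSO in all wells · Material – CHO-K1 cell line with stable KCNQ1 potassium channel expression · Signal – kinetic FluxOR thallium fluorescence, 10-s 1-Hz baseline, 110-s post-stimulus read · Compound – single concentration per compound, DMSO matched to controls · Schedule – 37 °C overnight plating, 90-min dark dye load, 20-min compound pretreatment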
KCNK9 inh: blocks the human KCNK9 two-pore domain potassium channel | 310,000 compounds, 1.2% hits | B-score at 10 µM | HEK293 KCNK9, FluxOR thallium flux fluorescence; active compounds read low;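 active = ratio B-score over 3 SD below the library mean, with starting fluorescence within 5 SD of its mean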;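 note: negative B-score means less thallium flux so channel inhibition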
KCNQ1 inh: human KCNQ1 channel inhibition; B-score at 10 µM; CHO-K1 KCNQ1, FluxOR thallium flux fluorescence; active compounds read high; 310,000 compounds, 1.3% hits;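 active = compounds whose thallium flux B-score, printed positive for inhibition, exceeds three library SD while starting fluorescence stays within three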;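 note: channel opened by potassium depolarization with thallium stimulus after 20 min compound exposure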
KCNK3 inh: human KCNK3 channel inhibition, primary screen. O14649. CHO-KCNK3 thallium flux, FluxOR fluorescence; active compounds read low. B-score at 10 µM. 340,000 compounds, 0.84% hits;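 active = B-score under library mean minus 4 SD, starting fluorescence ratio at most library mean plus 5 SD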;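 note: more negative B-score means stronger inhibition of thallium flux through KCNK3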
Kir21 block: inhibitors of mouse Kir2.1 inward-rectifier potassium channel. B-score at 10 µM. HEK293-Kir2.1, FluxOR thallium flux fluorescence; active compounds read low. 310,000 compounds, 0.85% hits;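 active = fluorescence ratio B-score at or below minus 3 SD of library scores, with starting-brightness B-score within 2 SD, cut at about -4.2 in these data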;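 note: channel flux triggered by added potassium and thallium sulfate stimulus; B-score of peak minus minimum fluorescence over baseline after thallium stimulus; more negative B-score means stronger Kir2.1 block with less thallium influx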
KCNK9 block conf: human KCNK9 inhibitor confirmation; shares compounds with KCNK9 inh; HEK293 KCNK9 cells, FluxOR thallium flux fluorescence; inhibition, % at 10 µM; 4,900 compounds, 43% hits; AID 492992;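 active = thallium signal inhibited by more than 5 SD of the compound-free buffer control wells, on both duplicate plates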;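 note: 0% = assay buffer control wells without compound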
Kir21 sel: selectivity of KCNK9 modulators against mouse Kir2.1; shares compounds with KCNK9 inh; AID 492993; inhibition, % at 10 µM; 4,900 compounds, 4% hits; Kir2.1 cells, FluxOR thallium flux fluorescence;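 active = thallium signal drop more than 5 SD beyond the mean of the no-compound control wells, seen in both duplicate plates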;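 note: signal is fluorescence rise after thallium addition divided by baseline fluorescence; plate controls were assay buffer only for no effect and full block by chlorpromazine control for full effect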
HEK293 Tl ctr: second counter-screen for KCNK9 modulators: effect in non-induced cells | shares compounds with KCNK9 inh | non-induced KCNK9-HEK293, FluxOR thallium flux | inhibition, % at 10 µM | 4,900 compounds, 40% hits | AID 492997;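 active = thallium signal drop beyond 5 SD of the untreated control mean, on both duplicate plates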;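 note: plate controls were buffer only IC0 wells for no effect and SID17386958 at its maximal inhibitory level for full effect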
* = called active by the depositor. The list is not random: actives were taken first. Their share in the collection is about 3.7%.

Cc1ccc2c(c1)/C(=C/c1ccccc1C)C(=O)N2 was read as hERG rescue -1, KCNQ1 pot inactive, KCNK9 inh inactive, KCNQ1 inh inactive, KCNK3 inh inactive and Kir21 block 0.75.
Screening CCCCCCCCCCCCN1[C@@H](CC(=O)O)c2cc(C(F)(F)F)ccc2S1(=O)=O returned hERG rescue -5, KCNQ1 pot inactive, KCNK9 inh inactive, KCNQ1 inh inactive, KCNK3 inh inactive, Kir21 block 0.46, KCNK9 block conf inactive, Kir21 sel inactive and HEK293 Tl ctr inactive.
Screening Cc1ccc(C(=O)NCc2ccco2)cc1S(=O)(=O)N1CCCCC1 returned hERG rescue 2, KCNQ1 pot inactive, KCNK9 inh inactive, KCNQ1 inh inactive, KCNK3 inh inactive and Kir21 block 0.14.
`CC1CN(c2cc(-c3ccccc3)c3ccccc3n2)CC(C)O1` (configuration not stated) gave hERG rescue -7, KCNQ1 pot inactive, KCNK9 inh inactive, KCNQ1 inh inactive, KCNK3 inh inactive, Kir21 block -1.1, KCNK9 block conf inactive, Kir21 sel inactive and HEK293 Tl ctr inactive.
`CCOC(=O)c1cc(NC(=O)Nc2ccc(Br)cc2)c(C)nc1C` gave hERG rescue -5, KCNQ1 pot inactive, KCNK9 inh inactive, KCNQ1 inh inactive, KCNK3 inh inactive, Kir21 block 1.5, KCNK9 block conf inactive, Kir21 sel inactive and HEK293 Tl ctr inactive.
For Cc1cccc(N2CCN(S(=O)(=O)c3cc(-c4cc(C)no4)ccc3C)CC2C)c1 (configuration not stated) the results were hERG rescue -5, KCNQ1 pot inactive, KCNK9 inh inactive, KCNQ1 inh inactive, KCNK3 inh inactive and Kir21 block 0.09.
N#Cc1c(/N=C/c2cc3ccccc3s2)sc2c1CCC2 was read as hERG rescue -7, KCNQ1 pot inactive, KCNK9 inh inactive, KCNQ1 inh inactive, KCNK3 inh inactive and Kir21 block 0.01.
`C/C(=N\NC(=O)c1cccc(Br)c1)c1ccc(Br)cc1` gave hERG rescue -10, KCNQ1 pot inactive, KCNK9 inh inactive, KCNQ1 inh inactive, KCNK3 inh inactive and Kir21 block -0.9.
`O=C(Nc1ccc(F)cc1)OCCOc1ccc([N+](=O)[O-])cc1` gave hERG rescue -8, KCNQ1 pot inactive, KCNK9 inh inactive, KCNQ1 inh inactive, KCNK3 inh inactive and Kir21 block -0.51.
Screening Cc1cc(C)n(C(=O)c2ccc(C)c(Br)c2)n1 returned hERG rescue -7, KCNQ1 pot inactive, KCNK9 inh inactive, KCNQ1 inh inactive, KCNK3 inh inactive, Kir21 block -0.6, KCNK9 block conf inactive, Kir21 sel inactive and HEK293 Tl ctr inactive.
Screening CC(NC(=O)/C(C#N)=C/c1cn(-c2ccccc2)nc1-c1ccc(F)cc1)c1ccccc1 (configuration not stated) returned hERG rescue -6, KCNQ1 pot inactive, KCNK9 inh inactive, KCNQ1 inh inactive, KCNK3 inh inactive, Kir21 block -0.31, KCNK9 block conf inactive, Kir21 sel inactive and HEK293 Tl ctr inactive.
For OCC1(Cc2ccccc2C(F)(F)F)CCN(Cc2ccc3c(c2)CCO3)CC1 the results were hERG rescue -10, KCNQ1 pot inactive, KCNK9 inh inactive, KCNQ1 inh inactive, KCNK3 inh inactive, Kir21 block -2.7, KCNK9 block conf inactive, Kir21 sel inactive and HEK293 Tl ctr inactive.
`N#C/C(=C/c1ccc(N2CCCCCC2)o1)c1ccc(Cl)cc1` gave hERG rescue -31, KCNQ1 pot inactive, KCNK9 inh -10*, KCNQ1 inh 7*, KCNK3 inh inactive, Kir21 block -3.8, KCNK9 block conf 60%*, Kir21 sel inactive and HEK293 Tl ctr 78%*.
CCN(CC)S(=O)(=O)c1cnccc1N1CCN(c2cccc(Cl)c2)CC1 was read as hERG rescue -1, KCNQ1 pot inactive, KCNK9 inh -9.8*, KCNQ1 inh inactive, KCNK3 inh inactive, Kir21 block 2.5, KCNK9 block conf 36%*, Kir21 sel inactive and HEK293 Tl ctr 27%*.
`COc1ccc(NC(=S)NNC(=O)CNc2ccc(Cl)cc2)cc1` gave hERG rescue -9, KCNQ1 pot inactive, KCNK9 inh inactive, KCNQ1 inh inactive, KCNK3 inh inactive and Kir21 block 0.81.
COc1cccc(-c2ccc(SCC(=O)c3ccccc3)nn2)c1 was read as hERG rescue -19, KCNQ1 pot inactive, KCNK9 inh inactive, KCNQ1 inh inactive, KCNK3 inh inactive, Kir21 block -0.43, KCNK9 block conf inactive, Kir21 sel inactive and HEK293 Tl ctr inactive.
Screening COc1ccc(/C=C/C(=O)Oc2ccc(C)c(C)c2)cc1OC returned hERG rescue -6, KCNQ1 pot inactive, KCNK9 inh inactive, KCNQ1 inh inactive, KCNK3 inh inactive, Kir21 block -0.05, KCNK9 block conf inactive, Kir21 sel inactive and HEK293 Tl ctr inactive.
CCc1ccc(NC(=O)CCc2c(C)nn(-c3ccc(N4CCCCC4)nn3)c2C)cc1 was read as hERG rescue -13, KCNQ1 pot inactive, KCNK9 inh inactive, KCNQ1 inh inactive, KCNK3 inh inactive and Kir21 block 0.22.
For C/C(=N\NC(=O)c1nn(C)c(C)c1Br)c1ccc(NC(=O)c2ccccc2F)cc1 the results were hERG rescue -15, KCNQ1 pot inactive, KCNK9 inh -12*, KCNQ1 inh inactive, KCNK3 inh inactive, Kir21 block 0, KCNK9 block conf 64%*, Kir21 sel inactive and HEK293 Tl ctr 26%*.
For CC(C)CC1c2[nH]c3ccccc3c2CCN1C(=O)C1CCOCC1 (configuration not stated) the results were hERG rescue -3, KCNQ1 pot inactive, KCNK9 inh inactive, KCNQ1 inh inactive, KCNK3 inh inactive and Kir21 block -0.69.
`COc1cc(C)c(NC(=O)C(=S)NCCc2ccccc2)cc1C` gave hERG rescue -12, KCNQ1 pot inactive, KCNK9 inh inactive, KCNQ1 inh inactive, KCNK3 inh inactive, Kir21 block 1.2, KCNK9 block conf inactive, Kir21 sel inactive and HEK293 Tl ctr inactive.
CCS(=O)(=O)N1CCN(c2ncnc3sc(C)c(C)c23)CC1 was read as hERG rescue -2, KCNQ1 pot inactive, KCNK9 inh inactive, KCNQ1 inh inactive, KCNK3 inh inactive and Kir21 block 0.93.
